One test deals with pANXA2 in 4T1 cells. The experiment in a line: Western blot of pANXA2 levels after insulin / PP2 treatment. The test is classed as cell-based, murine. The note with it: 100 nM insulin 4 h, PP2 co-administration. Summed up: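 4T1 murine breast cancer cells serum-starved overnight, then treated with 100 nM insulin for 4 h or with PP2, following the same protocol as the insulin imaging study. Cells lysed by ultrasonic homogenisation in RIPA buffer (10 mM Tris-HCl, pH 8.0), and lysates resolved by SDS-PAGE and immunoblotted for pANXA2.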
A general note: In western blotting, separated proteins are transferred to a membrane and probed.

In test [1] the test system is A549, MDA-MB-231, and 4T1. Description: Cellular uptake by fluorescence microscopy, solid cancer cell lines. The test is classed as cell-based. The note with it: 1 μM cypate, all cells. The procedure, abridged:
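Cells were grown in medium with 10% FBS and penicillin/streptomycin (37°C, 5% CO2), then seeded overnight on 8-chamber slides. Compound stock was made in 20% DMSO in PBS (pH 7.4) and diluted into medium to 1 µM final, then incubated at 37°C for several time points. SYTO 13 nuclear stain was added for 45 min at 37°C before epifluorescence or confocal imaging.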

In another test the target is LS301. Description: MST of LS301 with whole-cell lysate. The note with it: reference: lysate of insulin-stimulated 4T1 cells; sites Y23.
The subject of the next test is tumours. The note with it: cited from earlier work.
The next test relates to 4T1 luc/GFP cells. Description: In vitro blocking study of LS301 uptake. The test is classed as cell-based, murine. The note with it: 24 h, LS301 1 µM, blocking agent 50 µM.
Test [2] addresses LS301 (cypate-cyclic(DCys-Gly-Arg-Asp-Ser-Pro-Cys)-Lys-OH). The experiment in a line: MST.

Chain of ANXA2 (endogenous, 4T1 cells) (P07356 whole entry, looked up, change not shown): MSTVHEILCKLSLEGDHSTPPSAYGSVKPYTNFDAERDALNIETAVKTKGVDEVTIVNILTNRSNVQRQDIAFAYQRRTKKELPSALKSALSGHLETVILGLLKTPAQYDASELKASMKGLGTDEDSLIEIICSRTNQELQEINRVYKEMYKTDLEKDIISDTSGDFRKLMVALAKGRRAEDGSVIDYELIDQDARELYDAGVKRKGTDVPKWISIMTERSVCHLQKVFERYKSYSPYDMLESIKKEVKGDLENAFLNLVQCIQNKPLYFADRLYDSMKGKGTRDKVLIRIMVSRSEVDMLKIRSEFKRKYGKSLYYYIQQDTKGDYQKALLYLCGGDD

With `CC(C)(C)n1nc(-c2ccc(Cl)cc2)c2c(N)ncnc21` [PP2], in the test on pANXA2 in 4T1 cells, the “effect on pANXA2 levels in 4T1 cells” value was “this effect was suppressed”.
Regarding `CC1(C)C(/C=C/C=C/C=C/C=C2/N(CCC(=O)O)c3ccc4ccccc4c3C2(C)C)=[N+](CCC(=O)[O-])c2ccc3ccccc3c21` [cypate], in test [1], the “cellular retention of cypate alone” value was “only transient retention in all cells”.
In the case of “ANXA2 (endogenous, 4T1 cells) (from UniProt P07356) lysate of PP2-treated 4T1 cells”, the KD entry in the test with LS301 is on record as “weaker; reference 0.017 ± 0.004 nM”.
For Cypate-GRDSPK, the “retention of Cypate-GRDSPK in tumours” value with tumours is given as “the retention was transient”.
On to LCKLSL, for which the “blocking of LS301 binding and internalization in cells” value in the test on 4T1 luc/GFP cells was “inhibited the binding and internalization of LS301 in cells”.
Turning to “Purified ANXA2 protein (Annexin A2) (from UniProt P07355 1-339) (natural protein)”, the Kd (commonly a measure of binding affinity in units of concentration) in test [2] worked out at 0.389 nM.
“Purified pANXA2 protein (Annexin A2 phosphorylated at tyrosine 23) (from UniProt P07355 1-339) (natural protein)” had a Kd in test [2] of 0.075 nM.
On to “insulin: stimulates tyrosine-23 phosphorylation of ANXA2”, for which the “effect on pANXA2 levels in 4T1 cells” value with pANXA2 in 4T1 cells is given as “increased levels of pANXA2 relative to unstimulated cells”.

Source of the values: PMC7135742 (Nature biomedical engineering, 2020).
